Source: ChEMBL document CHEMBL5058577, “EUbOPEN Chemogenomics Library 2 (Multiplex)” (2022)

System: Fibroblast
Assay: Multiplex assay against human fibroblast
Type: toxicity, cell-based
How it was run: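 Imaging took place on a CQ1 microscope at 37°C and 5% CO2 once compound had been added to live cells stained at seeding with Hoechst33342, BioTracker Green Microtubule Cytoskeleton Dye, MitoTracker Red and Annexin V Alexa Fluor 680. CellPathfinder machine-learning gating classed cells as Hoechst high-intensity objects or normal cells, classed normal cells as having healthy, pyknosed or fragmented nuclei, and classed pyknosed cells as mitotic or apoptotic. Tubulin, mitochondrial-mass and membrane-permeability phenotypes are per cents of the healthy-nucleus cells.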

[1] = 12 h, 1 µM, compound concentration 1 uM, replicate 1
[2] = 12 h, 1 µM, compound concentration 1 uM, replicate 2
[3] = 12 h, 10 µM, compound concentration 10 uM, replicate 1
[4] = 12 h, 10 µM, compound concentration 10 uM, replicate 2
[5] = 24 h, 1 µM, compound concentration 1 uM, replicate 1
[6] = 24 h, 1 µM, compound concentration 1 uM, replicate 2
[7] = 24 h, 10 µM, compound concentration 10 uM, replicate 1
[8] = 24 h, 10 µM, compound concentration 10 uM, replicate 2
[9] = 48 h, 1 µM, compound concentration 1 uM, replicate 1
[10] = 48 h, 1 µM, compound concentration 1 uM, replicate 2
[11] = 48 h, 10 µM, compound concentration 10 uM, replicate 1
[12] = 48 h, 10 µM, compound concentration 10 uM, replicate 2

## CCCCC1=NC2(CCCC2)C(=O)N1Cc1ccc(-c2ccccc2-c2nnn[nH]2)cc1 [IRBESARTAN]
[1]
  Population Apoptotic (%): 40%
  Population Fragmented Nuclei (%): 14%
  Population Healthy Nuclei (%): 67%
  Population Hoechst High Intensity Objects (%): 1%
  Population Membrane Permeable-Phenotype (%): 0%
  Population Mitochondria Different-Phenotype (%): 5%
  Population Mitotic Cells (%): 59%
  Population Normal (%): 98%
  Population Pyknosed Nuclei (%): 17%
  Population Tubulin-Different-Phenotype (%): 28%
  Total Cell Count: 159
[2]
  Population Apoptotic (%): 38%
  Population Fragmented Nuclei (%): 24%
  Population Healthy Nuclei (%): 55%
  Population Hoechst High Intensity Objects (%): 3%
  Population Membrane Permeable-Phenotype (%): 7%
  Population Mitochondria Different-Phenotype (%): 2%
  Population Mitotic Cells (%): 61%
  Population Normal (%): 96%
  Population Pyknosed Nuclei (%): 20%
  Population Tubulin-Different-Phenotype (%): 43%
  Total Cell Count: 187
[3]
  Population Apoptotic (%): 60%
  Population Fragmented Nuclei (%): 11%
  Population Healthy Nuclei (%): 74%
  Population Hoechst High Intensity Objects (%): 3%
  Population Membrane Permeable-Phenotype (%): 3%
  Population Mitochondria Different-Phenotype (%): 4%
  Population Mitotic Cells (%): 40%
  Population Normal (%): 96%
  Population Pyknosed Nuclei (%): 13%
  Population Tubulin-Different-Phenotype (%): 37%
  Total Cell Count: 151
[4]
  Population Apoptotic (%): 45%
  Population Fragmented Nuclei (%): 32%
  Population Healthy Nuclei (%): 48%
  Population Hoechst High Intensity Objects (%): 7%
  Population Membrane Permeable-Phenotype (%): 12%
  Population Mitochondria Different-Phenotype (%): 3%
  Population Mitotic Cells (%): 54%
  Population Normal (%): 92%
  Population Pyknosed Nuclei (%): 18%
  Population Tubulin-Different-Phenotype (%): 53%
  Total Cell Count: 129
[5]
  Population Apoptotic (%): 47%
  Population Fragmented Nuclei (%): 19%
  Population Healthy Nuclei (%): 69%
  Population Hoechst High Intensity Objects (%): 2%
  Population Membrane Permeable-Phenotype (%): 1%
  Population Mitochondria Different-Phenotype (%): 3%
  Population Mitotic Cells (%): 52%
  Population Normal (%): 97%
  Population Pyknosed Nuclei (%): 10%
  Population Tubulin-Different-Phenotype (%): 22%
  Total Cell Count: 170
[6]
  Population Apoptotic (%): 31%
  Population Fragmented Nuclei (%): 25%
  Population Healthy Nuclei (%): 57%
  Population Hoechst High Intensity Objects (%): 3%
  Population Mitochondria Different-Phenotype (%): 0%
  Population Mitotic Cells (%): 68%
  Population Normal (%): 96%
  Population Pyknosed Nuclei (%): 16%
  Population Tubulin-Different-Phenotype (%): 40%
  Total Cell Count: 183
[7]
  Population Apoptotic (%): 56%
  Population Fragmented Nuclei (%): 9%
  Population Healthy Nuclei (%): 74%
  Population Hoechst High Intensity Objects (%): 1%
  Population Membrane Permeable-Phenotype (%): 3%
  Population Mitochondria Different-Phenotype (%): 7%
  Population Mitotic Cells (%): 44%
  Population Normal (%): 98%
  Population Pyknosed Nuclei (%): 16%
  Population Tubulin-Different-Phenotype (%): 37%
  Total Cell Count: 155
[8]
  Population Apoptotic (%): 45%
  Population Fragmented Nuclei (%): 36%
  Population Healthy Nuclei (%): 47%
  Population Hoechst High Intensity Objects (%): 2%
  Population Membrane Permeable-Phenotype (%): 8%
  Population Mitochondria Different-Phenotype (%): 5%
  Population Mitotic Cells (%): 55%
  Population Normal (%): 97%
  Population Tubulin-Different-Phenotype (%): 60%
  Total Cell Count: 125
[9]
  Population Apoptotic (%): 60%
  Population Fragmented Nuclei (%): 21%
  Population Healthy Nuclei (%): 69%
  Population Hoechst High Intensity Objects (%): 3%
  Population Membrane Permeable-Phenotype (%): 0%
  Population Mitochondria Different-Phenotype (%): 4%
  Population Mitotic Cells (%): 40%
  Population Normal (%): 96%
  Population Pyknosed Nuclei (%): 8%
  Population Tubulin-Different-Phenotype (%): 31%
  Total Cell Count: 173
[10]
  Population Apoptotic (%): 55%
  Population Fragmented Nuclei (%): 31%
  Population Healthy Nuclei (%): 58%
  Population Hoechst High Intensity Objects (%): 2%
  Population Membrane Permeable-Phenotype (%): 2%
  Population Mitochondria Different-Phenotype (%): 1%
  Population Mitotic Cells (%): 44%
  Population Normal (%): 97%
  Population Pyknosed Nuclei (%): 10%
  Population Tubulin-Different-Phenotype (%): 39%
  Total Cell Count: 178
[11]
  Population Apoptotic (%): 61%
  Population Fragmented Nuclei (%): 14%
  Population Healthy Nuclei (%): 66%
  Population Hoechst High Intensity Objects (%): 2%
  Population Membrane Permeable-Phenotype (%): 1%
  Population Mitochondria Different-Phenotype (%): 5%
  Population Mitotic Cells (%): 38%
  Population Normal (%): 97%
  Population Pyknosed Nuclei (%): 18%
  Population Tubulin-Different-Phenotype (%): 38%
  Total Cell Count: 141
[12]
  Population Apoptotic (%): 37%
  Population Fragmented Nuclei (%): 37%
  Population Healthy Nuclei (%): 48%
  Population Hoechst High Intensity Objects (%): 0%
  Population Membrane Permeable-Phenotype (%): 3%
  Population Mitochondria Different-Phenotype (%): 1%
  Population Mitotic Cells (%): 62%
  Population Normal (%): 99%
  Population Pyknosed Nuclei (%): 13%
  Population Tubulin-Different-Phenotype (%): 58%
  Total Cell Count: 117
